The record followed here is ChEMBL document CHEMBL2146455, “Structure-activity studies on the spiroketal moiety of a simplified analogue of debromoaplysiatoxin with antiproliferative activity” (J Med Chem, 2012).

The term GI50 denotes the concentration that inhibits growth by half. Low values mean more potent growth inhibition, high ones less potent growth inhibition. A word on the Ki: it is a measure of affinity in units of concentration, obtained from inhibition or displacement. Lower therefore signals tighter binding. A word on the logP: it is the decadic logarithm of the partition coefficient of the neutral form, usually between octanol and water. Higher therefore signals higher lipophilicity.

Data set [1] has as its system Mus musculus. Briefly: Tumor promoting activity in ICR mouse assessed as effect on DMBA-mediated skin carcinogenesis at 1.7 nmol administered 1 week after DMBA challenge twice weekly measured by two-stage carcinogenesis test. The data set is classed as organism-based. The conditions noted are these: in vivo, 168 h. Put shortly: (§1)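 Two-stage mouse skin model in ICR mice, 10 per group. Back skin initiated with a single 390 nmol dose of DMBA, then promoted with 1.7 nmol of test compound; TPA served as control. Scored as tumor-bearing mice (%), compared by Fisher's exact test, and papillomas per mouse, compared by Welch's t-test; p < 0.05.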

The subject of another data set is SNB-78. Briefly: Growth inhibition of human SNB-78 cells after 48 hrs by sulforhodamine B assay. The data set is classed as functional. The conditions noted are these: SNB-78, 48 h. Put shortly: (§2)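 Cell line from a 39-line human cancer panel, grown in RPMI 1640 with 5% FBS and attached overnight. Exposed 48 h to drug at 10⁻⁸ to 10⁻⁴ M (tenfold steps). Sulforhodamine B read at 525 nm against control and time-0 wells. % growth = 100[(T − T₀)/(C − T₀)] from duplicate points; GI₅₀ is the level giving 50.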
In general terms: Sulforhodamine B stains cellular protein and so reports cell mass.

In a further data set the test system is HCC 2998. Put plainly: Growth inhibition of human HCC2998 cells after 48 hrs by sulforhodamine B assay. The class given is functional. The conditions noted are these: HCC 2998, 48 h. Put shortly: as §2
The test system of another data set is St-4. Put plainly: Growth inhibition of human St-4 cells after 48 hrs by sulforhodamine B assay. The class given is functional. The conditions noted are these: St-4, 48 h. An outline of the steps: as §2
In data set [2] the test system is Raji. Put plainly: Tumor promoting activity in human Raji cells assessed as induction of EBV-early antigen activation at 1 uM after 48 hrs by FITC staining based indirect immunofluorescence assay. The data set is classed as cell-based. An outline of the steps: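 Raji B-lymphoblastoid cells (5 × 10⁵/mL) held 48 h at 37 °C, 5% CO₂, in RPMI 1640 with 10% FBS. Medium contained 4 mM sodium n-butyrate and compound at 10, 100 or 1000 nM final, with 0.4% DMSO final. Smears stained by indirect immunofluorescence using NPC patient serum and FITC anti-human IgG. At least 500 cells counted; result given as % EA-positive.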

Another data set deals with A549. Briefly: Growth inhibition of human A549 cells after 48 hrs by sulforhodamine B assay. The conditions noted are these: A549, 48 h. The class given is functional. Put shortly: as §2
The target of data set [3] is Protein kinase C beta type (Homo sapiens, UniProt P05771). Put plainly: Inhibition of [3H]PDBu binding to PKCbeta C1A domain. Put shortly: (§3)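 Displacement of [³H]PDBu (20 nM) from synthetic PKC C1 peptides (10−20 nM; about 3 nM properly folded) in 50 mM Tris-maleate, pH 7.4 at 4 °C. Buffer held 50 μg/mL phosphatidylserine and 3 mg/mL bovine γ-globulin, with inhibitor at various concentrations. IC₅₀ taken from 50% loss of specific binding by probit; Ki by the Sharkey–Blumberg method.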
Protein kinase C beta type, sequence (P05771 whole entry, the tested form may be a part): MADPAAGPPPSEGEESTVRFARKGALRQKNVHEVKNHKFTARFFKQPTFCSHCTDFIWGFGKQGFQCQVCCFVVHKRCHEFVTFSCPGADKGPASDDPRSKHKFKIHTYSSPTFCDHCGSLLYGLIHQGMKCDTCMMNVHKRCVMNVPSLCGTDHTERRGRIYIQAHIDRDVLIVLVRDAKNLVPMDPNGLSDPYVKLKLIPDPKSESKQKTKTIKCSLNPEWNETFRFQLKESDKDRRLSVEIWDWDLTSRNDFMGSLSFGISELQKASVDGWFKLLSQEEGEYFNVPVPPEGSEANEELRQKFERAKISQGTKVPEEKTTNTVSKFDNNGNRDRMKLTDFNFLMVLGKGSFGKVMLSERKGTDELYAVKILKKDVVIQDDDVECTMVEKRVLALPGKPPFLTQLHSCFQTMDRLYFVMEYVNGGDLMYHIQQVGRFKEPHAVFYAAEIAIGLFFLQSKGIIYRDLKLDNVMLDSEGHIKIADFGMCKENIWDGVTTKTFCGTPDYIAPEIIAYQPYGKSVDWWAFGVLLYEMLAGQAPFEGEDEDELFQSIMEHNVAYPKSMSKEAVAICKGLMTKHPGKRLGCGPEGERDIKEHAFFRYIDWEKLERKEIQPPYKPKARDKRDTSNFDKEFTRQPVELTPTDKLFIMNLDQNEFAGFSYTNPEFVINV

Data set [4] is described as follows: n-Octanol-water partition coefficient, log P of the compound by HPLC analysis. The class given is physicochemical.
Data set [5] deals with Protein kinase C gamma type (Homo sapiens, UniProt P05129). Put plainly: Inhibition of [3H]PDBu binding to PKCgamma C1A domain. Put shortly: as §3
The nature of data set [6]: Growth inhibition of human HBC4 cells after 48 hrs by sulforhodamine B assay. The data set is classed as functional. The note with it: HBC4, 48 h. An outline of the steps: as §2
For the next data set, the system named is NCI-H460. Briefly: Growth inhibition of human NCI-H460 cells after 48 hrs by sulforhodamine B assay. The note with it: NCI-H460, 48 h. The data set is classed as functional. An outline of the steps:
as §2

Another data set has as its system LOX IMVI. Put plainly: Growth inhibition of human LOXIMVI cells after 48 hrs by sulforhodamine B assay. The data set is classed as functional. Put shortly: as §2
The target of data set [7] is T1, Protein kinase C epsilon type (Homo sapiens, UniProt Q02156).
T1 sequence (Q02156 whole entry): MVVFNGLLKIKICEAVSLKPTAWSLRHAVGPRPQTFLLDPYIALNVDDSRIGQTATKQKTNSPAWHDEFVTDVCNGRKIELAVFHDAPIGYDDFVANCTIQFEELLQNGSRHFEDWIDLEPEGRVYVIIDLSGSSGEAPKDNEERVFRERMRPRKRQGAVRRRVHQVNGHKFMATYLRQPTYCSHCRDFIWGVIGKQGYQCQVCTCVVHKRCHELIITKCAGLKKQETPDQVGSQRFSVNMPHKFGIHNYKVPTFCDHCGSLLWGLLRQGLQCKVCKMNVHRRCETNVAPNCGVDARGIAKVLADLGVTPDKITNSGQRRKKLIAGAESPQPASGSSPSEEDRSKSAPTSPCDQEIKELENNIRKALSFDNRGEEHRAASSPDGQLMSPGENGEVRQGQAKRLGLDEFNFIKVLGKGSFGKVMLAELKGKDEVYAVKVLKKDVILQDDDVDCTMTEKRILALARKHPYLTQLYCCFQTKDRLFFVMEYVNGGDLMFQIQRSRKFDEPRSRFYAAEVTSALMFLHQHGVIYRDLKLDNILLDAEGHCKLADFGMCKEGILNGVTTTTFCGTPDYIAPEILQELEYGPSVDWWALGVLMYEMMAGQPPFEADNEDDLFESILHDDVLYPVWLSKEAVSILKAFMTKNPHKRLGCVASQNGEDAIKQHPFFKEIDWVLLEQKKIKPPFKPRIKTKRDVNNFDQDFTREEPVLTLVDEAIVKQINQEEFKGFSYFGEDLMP
Put plainly: Inhibition of [3H]PDBu binding to PKCepsilon C1B domain. Put shortly:
as §3

Data set [8] concerns the target Protein kinase C alpha type (Homo sapiens, UniProt P17252). Put plainly: Inhibition of [3H]PDBu binding to PKCalpha C1A domain. An outline of the steps: as §3
The next data set has as its system MDA-MB-231. Briefly: Growth inhibition of human MDA-MB-231 cells after 48 hrs by sulforhodamine B assay. The note with it: MDA-MB-231, 48 h. The data set is classed as functional. An outline of the steps:
as §2

Data set [9] concerns the target Protein kinase C eta type (Homo sapiens, UniProt P24723). Briefly: Inhibition of [3H]PDBu binding to PKCeta C1B domain. Put shortly:
as §3

For data set [10], the target named is Protein kinase C delta type (Homo sapiens, UniProt Q05655). Put plainly: Inhibition of [3H]PDBu binding to PKCdelta C1B domain. Put shortly: as §3
Protein kinase C delta type, sequence (Q05655 whole entry, the tested form may be a part): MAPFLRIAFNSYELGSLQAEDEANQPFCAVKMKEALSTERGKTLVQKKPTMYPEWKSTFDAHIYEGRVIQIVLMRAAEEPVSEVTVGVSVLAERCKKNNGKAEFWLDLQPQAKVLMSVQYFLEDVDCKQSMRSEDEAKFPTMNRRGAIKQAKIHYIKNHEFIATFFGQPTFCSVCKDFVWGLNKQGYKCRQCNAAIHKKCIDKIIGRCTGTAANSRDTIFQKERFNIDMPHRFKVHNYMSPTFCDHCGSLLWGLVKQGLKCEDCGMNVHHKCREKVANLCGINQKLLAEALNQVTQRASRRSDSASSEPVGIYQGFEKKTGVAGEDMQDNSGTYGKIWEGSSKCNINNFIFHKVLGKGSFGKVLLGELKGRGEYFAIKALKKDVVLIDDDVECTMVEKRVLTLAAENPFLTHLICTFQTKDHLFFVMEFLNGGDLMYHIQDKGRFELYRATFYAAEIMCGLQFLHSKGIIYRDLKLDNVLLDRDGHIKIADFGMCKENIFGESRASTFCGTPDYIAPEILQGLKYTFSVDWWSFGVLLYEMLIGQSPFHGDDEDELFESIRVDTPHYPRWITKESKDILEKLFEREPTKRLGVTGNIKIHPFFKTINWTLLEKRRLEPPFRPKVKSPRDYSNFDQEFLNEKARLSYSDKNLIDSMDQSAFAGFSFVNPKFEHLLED
Data set [11] addresses Protein kinase C theta type (Homo sapiens, UniProt Q04759). Briefly: Inhibition of [3H]PDBu binding to PKCtheta C1B domain. An outline of the steps:
as §3

The subject of data set [12] is Mus musculus. Briefly: Tumor promoting activity in ICR mouse assessed as effect on DMBA-mediated skin carcinogenesis at 8.5 nmol administered 1 week after DMBA challenge twice weekly measured after 20 weeks by two-stage carcinogenesis test. The class given is organism-based. The conditions noted are these: in vivo, 3360 h. An outline of the steps: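 Two-stage skin carcinogenesis in ICR mice, with 10 mice per group. The back skin was initiated with a single 390 nmol DMBA dose, then treated with the test compound. The control group received DMBA plus 1.7 nmol TPA. Read-outs were percentage of tumor-bearing mice and papillomas per mouse, compared by Fisher's exact test and Welch's t-test (p < 0.05).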

In data set [13] the test system is Mus musculus. Put plainly: Tumor promoting activity in ICR mouse assessed as effect on DMBA-mediated skin carcinogenesis at 1.7 nmol administered 1 week after DMBA challenge twice weekly measured after 11 weeks by two-stage carcinogenesis test. The data set is classed as organism-based. The note with it: in vivo, 1848 h. An outline of the steps: as §1
Data set [14] concerns Mus musculus. Put plainly: Tumor promoting activity in DMBA treated ICR mouse assessed as number of papillomas at 1.7 nmol administered 1 week after DMBA challenge twice weekly measured after 20 weeks by two-stage carcinogenesis test. The conditions noted are these: in vivo, 3360 h. The data set is classed as organism-based. Put shortly:
as §1

Data set [15] relates to Mus musculus. Briefly: Tumor promoting activity in ICR mouse assessed as effect on DMBA-mediated skin carcinogenesis at 1.7 nmol administered 1 week after DMBA challenge twice weekly measured after 6 weeks by two-stage carcinogenesis test. The data set is classed as organism-based. The note with it: in vivo, 1008 h. Put shortly:
as §1

The subject of data set [16] is Raji. Briefly: Tumor promoting activity in human Raji cells assessed as induction of EBV-early antigen activation after 48 hrs by FITC staining based indirect immunofluorescence assay. The data set is classed as cell-based. Put shortly: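 Raji cells (5 × 10⁵/mL) were grown in RPMI 1640 with 10% FBS at 37 °C and 5% CO₂, with 4 mM sodium n-butyrate as synergist. Compounds were tested at 10, 100 or 1000 nM final, with DMSO at 0.4% final, for 48 h. Cell smears were stained by indirect immunofluorescence using NPC patient serum and FITC anti-human IgG. At least 500 cells were counted and the percentage of EA-positive cells recorded.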

Protein kinase C theta type, sequence (Q04759 whole entry, the tested form may be a part): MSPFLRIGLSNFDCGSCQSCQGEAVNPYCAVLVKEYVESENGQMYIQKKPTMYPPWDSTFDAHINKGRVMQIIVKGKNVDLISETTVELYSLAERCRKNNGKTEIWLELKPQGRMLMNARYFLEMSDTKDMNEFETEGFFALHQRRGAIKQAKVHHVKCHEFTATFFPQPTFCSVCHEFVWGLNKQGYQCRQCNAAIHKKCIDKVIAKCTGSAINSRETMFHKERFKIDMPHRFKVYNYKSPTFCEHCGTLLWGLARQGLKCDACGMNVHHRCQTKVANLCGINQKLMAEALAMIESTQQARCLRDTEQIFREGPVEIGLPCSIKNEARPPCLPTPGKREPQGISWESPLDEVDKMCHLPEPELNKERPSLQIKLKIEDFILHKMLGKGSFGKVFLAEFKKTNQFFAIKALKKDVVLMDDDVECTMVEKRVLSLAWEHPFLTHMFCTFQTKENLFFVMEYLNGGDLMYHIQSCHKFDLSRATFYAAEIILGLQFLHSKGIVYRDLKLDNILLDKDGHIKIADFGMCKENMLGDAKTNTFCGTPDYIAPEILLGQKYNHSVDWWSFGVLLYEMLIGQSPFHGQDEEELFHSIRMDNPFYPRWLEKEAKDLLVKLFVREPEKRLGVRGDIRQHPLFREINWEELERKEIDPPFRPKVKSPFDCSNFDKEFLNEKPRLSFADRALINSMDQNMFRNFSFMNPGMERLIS
Protein kinase C eta type, sequence (P24723 whole entry, the tested form may be a part): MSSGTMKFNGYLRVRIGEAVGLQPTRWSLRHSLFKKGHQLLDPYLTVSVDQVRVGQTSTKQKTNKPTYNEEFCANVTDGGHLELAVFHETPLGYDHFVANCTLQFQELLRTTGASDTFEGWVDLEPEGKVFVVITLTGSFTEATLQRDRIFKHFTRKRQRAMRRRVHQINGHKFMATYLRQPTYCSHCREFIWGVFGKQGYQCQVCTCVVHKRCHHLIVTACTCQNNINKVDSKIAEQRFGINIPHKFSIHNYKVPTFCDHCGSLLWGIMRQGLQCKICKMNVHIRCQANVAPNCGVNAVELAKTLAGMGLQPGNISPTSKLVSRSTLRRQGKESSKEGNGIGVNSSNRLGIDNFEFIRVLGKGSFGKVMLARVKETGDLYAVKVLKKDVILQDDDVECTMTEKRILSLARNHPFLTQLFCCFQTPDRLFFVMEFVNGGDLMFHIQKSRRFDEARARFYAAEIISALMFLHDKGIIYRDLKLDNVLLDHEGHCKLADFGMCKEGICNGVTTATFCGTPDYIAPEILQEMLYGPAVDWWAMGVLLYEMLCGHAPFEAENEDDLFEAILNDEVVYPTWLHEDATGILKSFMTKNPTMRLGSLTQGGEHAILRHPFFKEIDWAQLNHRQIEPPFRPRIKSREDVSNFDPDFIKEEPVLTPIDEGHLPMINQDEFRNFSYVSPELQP

`CO[C@@H](CC[C@H](C)[C@H]1O[C@@]23C[C@H](OC(=O)C[C@H]([C@@H](C)O)OC(=O)C[C@](O)(O2)[C@H](C)CC3(C)C)[C@@H]1C)c1cccc(O)c1` [DEBROMOAPLYSIATOXIN]: the Activity result in the data set on Mus musculus [1] and in the data set on Raji [2] was “Toxic” in each case. The concentration for 50% growth inhibition (GI50) in the data set on SNB-78 is 15800 nM; in the data set on HCC 2998 it was 813 nM; in the data set on St-4, 363 nM; with A549, 1150 nM; in [6] it was 339 nM; in the data set with NCI-H460, 347 nM. The results for the GI50 in the data set on LOX IMVI and in the data set on MDA-MB-231 were 2040 nM and 933 nM, respectively. Moreover, the Ki in data set [3] was 0.17 nM; in [5] it was 0.38 nM; in [7] it was 0.63 nM; in data set [8] it was 0.26 nM; in data set [9], 0.11 nM; in data set [10], 0.2 nM. The Ki in [11] amounted to 0.11 nM. The compound further registered a logP in data set [4] of 4.4.

As to `C[C@H]1[C@@H]2C[C@@]3(O[C@H](CCC3(C)C)CC(=O)O[C@@H](CO)CC(=O)O2)O[C@@H]1CCCCc1cccc(O)c1`, the GI50 with SNB-78 was 891 nM; in the data set on HCC 2998 it was 339 nM; with St-4, 575 nM; with A549, 977 nM; in data set [6], 33.1 nM; with NCI-H460, 85.1 nM. The concentration for 50% growth inhibition (GI50) in the data set with LOX IMVI is 617 nM; in the data set with MDA-MB-231, 126 nM. Besides, the Activity in the data set on Raji [2] was < 10%; in the data set on Mus musculus [12], “Non-toxic”. The Ki in data set [3] turned out to be 12 nM; in data set [5], 5.5 nM; in data set [7], 2 nM; in data set [8], 4.7 nM; in data set [9] it was 0.45 nM; in data set [10], 0.46 nM. Besides, the Ki in data set [11] came to 0.54 nM. Further, in [4], the logP is 3.6.

For `CCCCCCCCCCCCCC(=O)O[C@@H]1[C@@H](C)[C@@]2(O)[C@@H](C=C(CO)C[C@]3(O)C(=O)C(C)=C[C@@H]23)[C@@H]2C(C)(C)[C@]12OC(C)=O` [PHORBOL MYRISTATE ACETATE], the Activity was 100% in the data set on Mus musculus [13], “Toxic” in the data set on Raji [2], “Toxic” in the data set on Mus musculus [14] and “Toxic” in the data set with Mus musculus [15].

`CC1(C)CC[C@@H]2CC(=O)O[C@@H](CO)CC(=O)O[C@@H]3C[C@@H](CCCCc4cccc(O)c4)O[C@@]1(C3)O2`: the logP in data set [4] amounted to 3.3. Moreover, the Activity entry in the data set on Raji [16] was “Toxic”.

`C[C@@H]1CC(C)(C)[C@@]23C[C@@H](C[C@@H](CCCCc4cccc(O)c4)O2)OC(=O)C[C@H](CO)OC(=O)C[C@@H]1O3`: the GI50 was 17400 nM in the data set with SNB-78; 4070 nM in the data set with HCC 2998; 6030 nM in the data set on St-4; 7410 nM in the data set with A549; 275 nM in [6]; 1260 nM in the data set with NCI-H460. The GI50 is 4170 nM with LOX IMVI and 1550 nM in the data set on MDA-MB-231. For the same compound, in the data set on Raji [2], the Activity is recorded as < 10%. Moreover, the inhibitory constant (Ki) in data set [3] worked out at 15 nM; in data set [5] it was 12 nM; in [7], 17 nM; in data set [8] it was 15 nM; in data set [9] it was 5.9 nM; in data set [10], 3.3 nM. This compound showed an inhibition constant (Ki) in data set [11] of 2.9 nM. Moreover, in [4], the logP was 3.7.
